The text below walks through data of ChEMBL document CHEMBL1131010, “Inhibition of human neutrophil elastase. 4. Design, synthesis, X-ray crystallographic analysis, and structure-activity relationships for a series of P2-modified, orally active peptidyl pentafluoroethyl ketones” (J Med Chem, 1998).

Molecules are shown by their SMILES.

What all share (type): functional, Cricetulus griseus
The test system of assay [1] is Cricetinae gen. sp. The assay can be described thus: In vivo HNE inhibitory activity of lung hemorrhage in 6-8 hamsters. The arrangement: concentration or dose not given beside the values. In outline:
(§1)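 Hamsters dosed orally at 1, 1.5, 2 or 4 h before intratracheal instillation of HNE (25 µg). Animals were killed 1 h after HNE and lungs lavaged with saline. BAL hemoglobin was read spectrophotometrically at 536-546 nm. % inhibition of hemorrhage is relative to vehicle-treated animals, given as mean ± SEM of 6-8 hamsters, with p < 0.05 as significance.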

In assay [2] the test system is Cricetinae gen. sp. The assay can be described thus: In vivo percent inhibition of lung hemorrhage in 6-8 hamsters administration of 25 mg/kg 1 hour before intratracheal instillation of HNE (25 ug). In outline:
as §1

Assay [3] has as its system Cricetinae gen. sp. The assay can be described thus: In vivo percent inhibition of lung hemorrhage in 6-8 hamsters administration of 25 mg/kg 2 hours before intratracheal instillation of HNE (25 ug). A digest of the protocol: as §1
Assay [4] relates to Cricetinae gen. sp. Description: In vivo percent inhibition of lung hemorrhage in 6-8 hamsters administration of 25 mg/kg 1 hr before intratracheal instillation of HNE (25 ug). A digest of the protocol:
as §1

The subject of assay [5] is Cricetinae gen. sp. Description: In vivo percent inhibition of lung hemorrhage in 6-8 hamsters administration of 25 mg/kg 2 hr before intratracheal instillation of HNE (25 ug). In outline: as §1
The subject of assay [6] is Cricetinae gen. sp. The assay can be described thus: In vivo percent inhibition of lung hemorrhage in 6-8 hamsters administration of 25 mg/kg 4 hr before intratracheal instillation of HNE (25 ug). A digest of the protocol:
as §1

In assay [7] the test system is Cricetinae gen. sp. The assay can be described thus: In vivo percent inhibition of lung hemorrhage in 6-8 hamsters after administration of 25 mg/kg 1 hr before intratracheal instillation of HNE (25 ug). In outline: as §1

Broadly, the Inhibition is the drop in the measured response relative to a control, in per cent. The inhibition in vivo is the relative decrease from the control value, in per cent. Regarding `CC(C)C(NC(=O)[C@@H]1CCCN1C(=O)[C@@H](NC(=O)c1ccc(C(=O)N2CCOCC2)cc1)C(C)C)C(=O)C(F)(F)C(F)(F)C(F)(F)F` (stereo not given in full), the Inhibition in assay [1] was found to be 47%. The inhibition in vivo at 25 mg/kg in assay [2] turned out to be 30%; in assay [3], 25%.
Molecule `CC(C)C(NC(=O)[C@@H]1CCCN1C(=O)[C@@H](NC(=O)c1ccc(C(=O)N2CCOCC2)cc1)C(C)C)C(=O)C(F)(F)C(F)(F)F` (stereo not given in full) had an Inhibition in assay [1] of 74%.
On the same count and under the same terms, the value for `CC(C)C(NC(=O)[C@@H]1CSCN1C(=O)[C@@H](NC(=O)c1ccc(C(=O)N2CCOCC2)cc1)C(C)C)C(=O)C(F)(F)C(F)(F)F` (stereo not given in full) was 0%.
For the molecule `CC(C)C(NC(=O)C1CCCCN1C(=O)[C@@H](NC(=O)c1ccc(C(=O)N2CCOCC2)cc1)C(C)C)C(=O)C(F)(F)C(F)(F)F` (stereo not given in full), the Inhibition in assay [1] came out at 54%. For the same molecule, the inhibition in vivo at 25 mg/kg came out at 43% in assay [4] and 39% in assay [5].
In turn, `CC(=O)OC1CC(C(=O)NC(C(=O)C(F)(F)C(F)(F)F)C(C)C)N(C(=O)[C@@H](NC(=O)c2ccc(C(=O)N3CCOCC3)cc2)C(C)C)C1` (stereo not given in full) returned an Inhibition in assay [1] of 0%. Besides, the inhibition in vivo at 25 mg/kg in assay [5] and in assay [6] was 0% in each case.
As for `CC(C)C(NC(=O)[C@H]1CCN1C(=O)[C@@H](NC(=O)c1ccc(C(=O)N2CCOCC2)cc1)C(C)C)C(=O)C(F)(F)C(F)(F)F` (stereo not given in full), in assay [1], the Inhibition turned out to be 79%. Moreover, the inhibition in vivo at 25 mg/kg in assay [7] was determined as 57%.
As to `CC(C)C(NC(=O)[C@H]1CC(OCc2ccccc2)CN1C(=O)[C@@H](NC(=O)c1ccc(C(=O)N2CCOCC2)cc1)C(C)C)C(=O)C(F)(F)C(F)(F)F` (stereo not given in full), the Inhibition in assay [1] was 7%.
Still for that read-out and setting: as for `CC(C)C(NC(=O)C1CC(O)CN1C(=O)[C@@H](NC(=O)c1ccc(C(=O)N2CCOCC2)cc1)C(C)C)C(=O)C(F)(F)C(F)(F)F` (stereo not given in full), the figure is 0%.
